An excerpt weighted towards active compounds, which were near 3.1% of everything screened.
MPTP block: mitochondrial permeability transition pore inhibitors, primary screen, biochemical, isolated mouse mitochondria, absorbance; Ca2+ swelling absorbance, 30 min; 1.4% of 360,000 active; inhibition, % at 10 µM; AID 602449, 2012;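 active = inhibition of 50% or more, scaled per plate between neutral and stimulator controls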;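 note: 0% = DMSO wells given calcium and 100% = 1 mM EGTA wells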
aDG glyco up: activators of alpha-DG glycosylation, primary screen, uHTS, Pro5-aDG cells, AlphaScreen; alpha-DG glycosylation AlphaScreen (IIH6); 0% Pro5, 100% B10-LARGE cell signal; activation, % at 10 µM; 0.22% of 360,000 active; AID 624168, 2012;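 active = activation of at least 8% versus controls, or a plate z-score of at least 8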;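 note: Pro5 are CHO cells carrying HIG-tagged alpha-DG that lacks glycosylation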
Hep lipid drop: inhibitors of hepatocyte lipid droplet formation, primary screen, imaging, high-throughput imaging, BODIPY stain; AML12 mouse hepatocytes, oleate lipid droplets; inhibition, % at 6.5 µM; 0.4% of 240,000 active; AID 1656, 2009;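 active = lipid droplet intensity inhibited by at least 50%, with more than 500 cells counted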
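Assay system: AML12 mouse liver cells | Compound: 6.5 µM single-point dosing | Schedule: Overnight exposure | Technique: Fluorescence imaging, 20x objective, two fields per well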
ADAM10 inh: human ADAM10 inhibitors, primary screen, biochemical, QFRET, HTS; inhibition, % at 7 µM; Disintegrin and metalloproteinase domain-containing protein 10 (Homo sapiens), O14672; recombinant ADAM10, EDANS/DABCYL FRET peptide cleavage, 3 h; 0.62% of 370,000 active;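 active = inhibition above a per-campaign cutoff equal to the mean of compounds falling between control-based bounds plus 3 SD, cut at about 20% in these data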;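 note: 0% = DMSO wells while the 100% control is not disclosed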
Target sequence (O14672 214-748 limits assumed): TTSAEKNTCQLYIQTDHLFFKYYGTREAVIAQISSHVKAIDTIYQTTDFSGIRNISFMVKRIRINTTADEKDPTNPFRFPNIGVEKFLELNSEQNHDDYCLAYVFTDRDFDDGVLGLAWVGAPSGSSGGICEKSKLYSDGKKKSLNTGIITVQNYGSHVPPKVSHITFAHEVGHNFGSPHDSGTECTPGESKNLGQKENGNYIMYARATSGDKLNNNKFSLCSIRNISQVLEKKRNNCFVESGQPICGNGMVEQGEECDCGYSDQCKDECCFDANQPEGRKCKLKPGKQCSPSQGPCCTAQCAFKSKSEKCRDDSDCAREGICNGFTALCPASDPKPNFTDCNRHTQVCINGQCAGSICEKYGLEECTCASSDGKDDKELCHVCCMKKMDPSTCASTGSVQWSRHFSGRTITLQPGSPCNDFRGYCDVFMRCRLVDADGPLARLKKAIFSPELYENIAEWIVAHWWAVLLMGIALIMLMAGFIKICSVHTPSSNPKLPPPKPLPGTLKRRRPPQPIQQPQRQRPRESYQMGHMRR
V-ATPase pH: regulators of yeast V-ATPase proton pumping, primary screen, pHLuorin cytosolic pH fluorescence. S. cerevisiae. response, % at 10 µM. 0.37% of 350,000 active. AID 504577, 2011; in the data active = response mostly above about 7.3%, no sharp cut-off; inactive = mostly below about 5.4%; note: actives read high
ADAM17 inh: ADAM17 inhibitors, primary screen, biochemical, QFRET; 0.83% of 370,000 active; inhibition, % at 6.95 µM; recombinant ADAM17, EDANS/DABCYL FRET peptide cleavage; Disintegrin and metalloproteinase domain-containing protein 17 (Homo sapiens), P78536;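 active = inhibition above the mean of compounds lying between control limits plus 3 SD, set per campaign, cut at about 8.5% in these data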;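 note: 0% = DMSO-only wells as the low control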
V-ATPase pH SP: yeast V-ATPase proton pumping modulators, confirmation, S. cerevisiae, pH-sensitive GFP, second cherry-pick. shares compounds with V-ATPase pH. S. cerevisiae pHLuorin cytosolic pH, V-ATPase proton transport. response, % at 10 µM. 2% of 980 active. AID 602197, 2012; in the data active = response above about 24%;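 note: plate controls were vehicle wells for no effect and positive control wells for full effect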
Active calls of the source: *; nt = no result shown.

SMILES	MPTP block	aDG glyco up	Hep lipid drop	ADAM10 inh	V-ATPase pH	ADAM17 inh	V-ATPase pH SP
COc1ccc(N(CC(=O)NCCC2=CCCCC2)S(=O)(=O)c2ccccc2)cc1OC	-2	1	1	-6	14*	-2	-1
Cc1c(C(=O)NN)nn(-c2ccc(Cl)cc2)c(=O)c1C#N	-1	0	-2	3	1	-4	-3
CCOC(=O)N1CCC(n2c(=S)[nH]c3cc(OCC)c(OCC)cc3c2=O)CC1	-1	0	12	-1	0	-6	nt
O=C(COC(=O)/C=C/c1ccccc1Cl)NC(=O)NCc1ccccc1	0	0	nt	-5	3	0	nt
COc1ccc(N2CCN(CCNS(=O)(=O)c3ccc(Br)s3)CC2)cc1	nt	nt	nt	-2	nt	-1	nt
NCCCSC1=NCCCN1	2	0	12	-9	0	0	2
Cc1cc(C)c(NC(=O)CSc2nc3ccc(N4C(=O)c5ccccc5C4=O)cc3s2)c(C)c1	4	0	0	-2	9.0*	-7	-47
COC(=O)c1cc(S(=O)(=O)Nc2cccc(C)c2C)cn1C	0	0	2	1	11*	1	6
O=C(COc1ccccc1F)NNC(=O)Cc1ccc(S(=O)(=O)N2CCOCC2)s1	-1	0	nt	2	4	-2	nt
CN1CCN(c2ccc(-c3csc(N4CCC(C(N)=O)CC4)n3)cc2)CC1	nt	nt	nt	1	nt	-2	nt
CN(C)c1cccc(/C=C2\CC3(OC(=O)c4ccc(Cl)cc4)CCCN2C3)c1 (stereo unspecified)	nt	nt	nt	0	nt	-1	nt
COCCOC(=O)c1c(NC(=O)CNCc2ccco2)sc(C(N)=O)c1C	-1	0	9	-5	10*	-9	-2
CCNC(=S)NNC(=O)CSc1nnc(SCc2cccc3ccccc23)s1	nt	nt	nt	9	nt	3	nt
COc1ccc(NC(=O)Cn2nnc(C(=O)Nc3ccc(F)c(Cl)c3)c2N)cc1OC	0	0	36	-2	-5	2	nt
COc1ccc(S(=O)(=O)N(CC(=O)N2CCN(C)CC2)c2ccc(C)cc2)cc1OC	0	0	-17	-5	12*	-5	0
CCN(CC)C(=O)c1ccc2c(c1)NC(=O)C(C)(C)O2	nt	nt	nt	-11	nt	2	nt
COC(=O)C1CN(Cc2ccc(F)cc2)CCS(=O)(=O)N1Cc1ccc(F)cc1 (stereo unspecified)	nt	nt	nt	1	nt	0	nt
COc1ccccc1N1CC(C(=O)Nc2ccccc2N2CCCC2)CC1=O (stereo unspecified)	-1	0	nt	5	7.6*	-2	1
C[C@H]1CN([C@@H](C)CO)S(=O)(=O)c2ccc(Br)cc2O[C@@H]1CN(C)C(=O)c1cccnc1	0	0	nt	-5	-1	4	nt
C[C@@H]1CN([C@@H](C)CO)S(=O)(=O)c2ccc(Br)cc2O[C@@H]1CN(C)C(=O)c1ccncc1	-1	0	nt	-4	5.2*	-3	-1
Cn1c(SCC(=O)Nc2ccccc2)nc(O)cc1=O	0	0	nt	6	8.9*	-4	-1
COc1ccc(CCN2C(=O)C3C4CC(C5C(C(N)=O)=NOC45)C3C2=O)cc1OC (stereo unspecified)	0	0	-1	5	15*	-1	1
O=C(COC(=O)c1c(Cl)cccc1Cl)NCC1CCCO1 (stereo unspecified)	0	0	-28	-3	12*	-2	0
O=C(CCCN1C(=O)/C(=C/c2ccccc2Cl)SC1=S)NNC(=O)c1ccccc1Cl	1	1	-11	0	10*	-4	4
CCCCCCSc1nsc(NC(C)=O)n1	1	0	nt	10	11*	2	4
SMILES	MPTP block	aDG glyco up	Hep lipid drop	ADAM10 inh	V-ATPase pH	ADAM17 inh	V-ATPase pH SP
Cc1cc(C)c2cccc(N)c2n1	-1	0	0	-8	31*	-2	0
CCOc1cc2[nH]c(=S)n(C3CC3)c(=O)c2cc1OCC	7	0	1	-7	12*	-5	-1
COc1ccc(CC(=O)n2[nH]c(=O)cc(C)c2=O)cc1OC	1	0	-3	2	1	-1	nt
CCC[C@H]1[C@@H](NC(=O)c2ccc(OC)cc2)CC[C@@]23CCCN2C(=O)CCC[C@@H]13	nt	nt	nt	2	nt	-2	nt
NS(=O)(=O)c1cccc(NC(=O)CSc2nnc(-c3ccccc3)o2)c1	0	0	nt	-4	-9	-3	0
O=C(Cn1c(=O)sc2ccccc21)Nc1ccccc1	-2	0	-7	-3	3	-2	nt
COc1ccc2[nH]c3c(c2c1)CCN[C@]31C(=O)N(c2ccccc2)c2ccccc21	nt	nt	nt	-5	nt	-2	nt
CCCCNC(=O)C[C@@H]1C(=O)N2CCCC3=C2[C@@]1(C(=O)OCC)CCC3	nt	nt	nt	-1	nt	-4	nt
CCOC(=O)[C@]12CCCC3=C1N(CCC3)C(=O)[C@@H](CC(=O)NCc1ccccc1)C2	nt	nt	nt	1	nt	0	nt
O=C1C2C3C=CC(CC3)C2C(=O)N1/N=C/c1c(O)ccc2ccccc12 (stereo unspecified)	0	0	3	-9	7.5*	1	-1
O=C(CCc1nnc(-c2ccc3c(c2)OCO3)o1)NC(c1cccnc1)C(F)(F)F (stereo unspecified)	0	1	-1	-6	8.6*	-5	2
COc1ccc(Cc2nnc(SCC(=O)Nc3ccccc3)[nH]c2=O)cc1	1	0	nt	-11	-1	-7	nt
O=S(=O)(O)c1cc(O)ccc1O	2	0	nt	-21	15*	-12	-2
COCCn1c(SCC(=O)NNC(=O)c2ccccc2)nc2ccccc21	-3	0	nt	7	12*	0	-1
Cc1ccccc1OCC(=O)NNC(=O)Cc1ccc(S(=O)(=O)N2CCOCC2)s1	-1	0	nt	-1	18*	-5	7
CCn1c(=N)n(CC(O)c2ccccc2)c2ccccc21 (stereo unspecified)	-4	0	2	-7	28*	-3	1
COc1ccccc1C(CC(=O)O)c1ccc2c(c1)OCO2 (stereo unspecified)	0	0	4	-2	-2	-5	nt
Fc1ccc(-c2cc(-c3nnc4sc(Cc5cccs5)nn34)[nH]n2)cc1	nt	nt	nt	4	nt	0	nt
Cc1ccc(C(=O)C2CCN(CC(=O)N(C)C3CCCCC3)CC2)cc1	nt	nt	nt	2	nt	-4	nt
CCN(C(=O)COC(=O)c1cc(-c2ccccc2)nc2ccc(Br)cc12)C1CCS(=O)(=O)C1 (stereo unspecified)	0	0	1	-4	10.0*	-6	-1
